Measured values as given in ChEMBL document CHEMBL1146334, “3D-Quantitative structure-activity relationships of synthetic antileishmanial ring-substituted ether phospholipids” (Bioorg Med Chem, 2007).
pIC50: −log10 of the molar value.

Legend:
[1] = test system: Leishmania infantum; experiment: Antileishmanial activity against Leishmania infantum LEM235 by MTT assay; type: functional, organism-based
[2] = test system: Leishmania donovani; experiment: Antileishmanial activity against Leishmania donovani LEM703 by MTT assay; type: functional, organism-based
[3] = Toxicity against red blood cells assessed as hemolytic activity; type: cell-based, Erythrocyte; settings: human
Method in brief: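 Human red cells from EDTA blood of healthy volunteers were washed thrice in PBS and mixed 1:1 with compound in PBS, 100 to 6.25, for 1 h at 37 °C. After centrifugation at 800g for 10 min, supernatant absorbance was read at 550 nm against 625 nm. % hemolysis = (A − A0)/(Amax − A0) × 100, with PBS as background and water as 100%. HC50 is the concentration giving 50% hemolysis.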

[4] = test system: THP-1; experiment: Cytotoxicity against human THP1 cells after 72 hrs; type: functional, cell-based; settings: THP-1, 72 h
Method in brief: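 THP1 cells at 1 × 10^6 cells/ml were exposed to test concentrations of 50 to 156 for 72 h. About 4 × 10^6 cells were then stained with PI (10 µg/ml) and SYBR-14 (0.1 mg/ml) in HEPES/NaCl/BSA buffer, pH 7.4, for 30 min at 37 °C. Flow cytometry used 488 nm excitation, analysed at least 10,000 cells, excluded autofluorescence and debris, and each experiment was repeated twice.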

| Structure (SMILES) | pIC50 [1] | pIC50 [2] | HC50 [3] | pIC50 [4] |
| --- | --- | --- | --- | --- |
| C[N+]1(CCOP(=O)([O-])OCCCCCCCCCCC=C2CCCCC2)CCCCC1 | 4.32 | 5.06 | > 100 µM | – |
| CCCCCCCCCCCCCCCC=C1CCC(OCCOP(=O)([O-])OCC[N+]2(C)CCCCC2)CC1 (stereo not given) | 5.19 | 4.66 | > 100 µM | 4.59 |
| C[N+]1(CCOP(=O)([O-])OCCCCCCCCCCC=C2C3CC4CC(C3)CC2C4)CCCCC1 | 4.65 | 5.27 | > 100 µM | 3.77 |
| C[N+](C)(C)CCOP(=O)([O-])OCCCCCCCCCCC=C1C2CC3CC(C2)CC1C3 | 5.17 | 5.50 | > 100 µM | 4.23 |
| C[N+](C)(C)C1CCCC1OP(=O)([O-])OCCCCCCCCCCC=C1CCCCC1 (stereo not given) | < 4.00 | 5.07 | 76.3 µM | 4.51 |
| C[N+]1(CCOP(=O)([O-])OCCCCC=C2C3CC4CC(C3)CC2C4)CCCCC1 | < 4.00 | < 4.00 | – | – |
| C[N+](C)(C)CCOP(=O)([O-])OCCCCCC1C2CC3CC(C2)CC1C3 (stereo not given) | < 4.00 | 5.40 | > 100 µM | 4.23 |
| CCCCCCCCCCCCCC=C1CCC(OCCOP(=O)([O-])OCC[N+](C)(C)C)CC1 (stereo not given) | 5.28 | 5.41 | > 100 µM | 4.70 |
| CCCCCCCCCCCC=C1CCC(OCCOP(=O)([O-])OCC[N+]2(C)CCCCC2)CC1 (stereo not given) | 4.64 | 4.66 | – | – |
| C[N+](C)(C)CCOP(=O)([O-])OCCOC1CCCCC1 | < 4.00 | < 4.00 | – | – |
| C[N+](C)(C)C1CCCC1OP(=O)([O-])OCCCCCCCCCCC=C1C2CC3CC(C2)CC1C3 (stereo not given) | 4.42 | 5.41 | > 100 µM | 4.13 |
| C[N+](C)(C)C1CCCCC1OP(=O)([O-])OCCCCCCCCCCC=C1CCCCC1 (stereo not given) | < 4.00 | 4.58 | 59.8 µM | – |
| CCCCCCCCCCCC=C1CCC(OCCOP(=O)([O-])OCC[N+](C)(C)C)CC1 (stereo not given) | 5.49 | 5.15 | 40.6 µM | 4.59 |
| CCCCCCCCCCCCCC=C1CCC(OCCOP(=O)([O-])OCC[N+]2(C)CCCCC2)CC1 (stereo not given) | 4.94 | 4.53 | > 100 µM | 4.19 |
| C[N+]1(CCOP(=O)([O-])OCCCCC=C2CCCCC2)CCOCC1 | < 4.00 | < 4.00 | – | – |
| C[N+]1(CCOP(=O)([O-])OCCOC2CCCCC2)CCCCC1 | < 4.00 | < 4.00 | – | – |
| C[N+]1(CCOP(=O)([O-])OCCCCC=C2CCCCC2)CCCCC1 | < 4.00 | < 4.00 | – | – |

| Structure (SMILES) | pIC50 [1] | pIC50 [2] | HC50 [3] | pIC50 [4] |
| --- | --- | --- | --- | --- |
| CCCCCCCCCCCCCCCC=C1CCC(OCCOP(=O)([O-])OCC[N+]2(C)CCOCC2)CC1 (stereo not given) | 5.43 | 4.79 | > 100 µM | 4.72 |
| CCCCCCCCCCCCC1CCC(OCCOP(=O)([O-])OCC[N+](C)(C)C)CC1 (stereo not given) | 5.25 | 5.02 | 75.7 µM | 4.65 |
| C[N+](C)(C)CCOP(=O)([O-])OCCCCC=C1C2CC3CC(C2)CC1C3 | < 4.00 | 5.30 | > 100 µM | < 3.30 |
| C[N+](C)(C)C1CCCCC1OP(=O)([O-])OCCCCCCCCCCC=C1C2CC3CC(C2)CC1C3 (stereo not given) | < 4.00 | 4.78 | 66.6 µM | 4.40 |
| C[N+]1(CCOP(=O)([O-])OCCCCC=C2C3CC4CC(C3)CC2C4)CCOCC1 | < 4.00 | 4.33 | – | – |
| C[N+](C)(C)CCOP(=O)([O-])OCCCCCCCCCCCC1CCCCC1 | 5.08 | 4.99 | > 100 µM | 4.45 |
| C[N+](C)(C)CCOP(=O)([O-])OCCCCC=C1CCCCC1 | < 4.00 | < 4.00 | – | – |
| CCCCCCCCCCCCCC=C1CCC(OCCOP(=O)([O-])OCC[N+]2(C)CCOCC2)CC1 (stereo not given) | 4.81 | 4.41 | 58.8 µM | 4.69 |
| CCCCCCCCCCCCCCCCOP(=O)([O-])OCC[N+](C)(C)C [MILTEFOSINE] | – | – | 38.3 µM | – |
| C[N+]1(CCOP(=O)([O-])OCCCCCCCCCCC=C2C3CC4CC(C3)CC2C4)CCOCC1 | 5.18 | 5.29 | > 100 µM | 4.43 |
| C[N+]1(CCOP(=O)([O-])OCCOC2CCCCC2)CCOCC1 | < 4.00 | < 4.00 | – | – |
| CCCCCCCCCCCCCCCC=C1CCC(OCCOP(=O)([O-])OCC[N+](C)(C)C)CC1 (stereo not given) | 4.67 | 4.35 | > 100 µM | – |
| C[N+]1(CCOP(=O)([O-])OCCCCCCCCCCC=C2CCCCC2)CCOCC1 | 4.64 | 5.08 | – | – |
| C[N+](C)(C)CCOP(=O)([O-])OCCCCCCCCCCCC1C2CC3CC(C2)CC1C3 (stereo not given) | 5.22 | 5.54 | > 100 µM | 3.77 |
| CCCCCCCCCCCC=C1CCC(OCCOP(=O)([O-])OCC[N+]2(C)CCOCC2)CC1 (stereo not given) | 4.78 | 4.30 | > 100 µM | – |
| C[N+](C)(C)CCOP(=O)([O-])OCCCCCCCCCCC=C1CCCCC1 | 5.28 | 5.62 | 68.3 µM | 4.50 |
